Shown are actives, neighbours in structure and some others; about 1.5% of the full set was active somewhere.
MsrA act: bovine MsrA enzyme activators, primary screen, biochemical, absorbance, HTS | Methionine sulfoxide reductase A (Bos taurus) | actives 0.3% (n = 360,000) | AID 602163, 2012 | activation, % at 10.6 µM | purified bovine MsrA, absorbance read-out; in the data active = activation above about 7.5%;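 also: 0% = vehicle and 100% = reference activator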
TbMetRS inhib: T. brucei MetRS inhibitors, primary screen, biochemical, luminescence. methionyl-tRNA synthetase (Trypanosoma brucei brucei). purified T. brucei MetRS, ATP depletion, Kinase-Glo luminescence. inhibition, % at 11.9 µM. actives 0.4% (n = 360,000);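 active = inhibition above a per-plate cutoff of the control wells' mean inhibition plus 3 SD, cut at about 5.5% in these data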;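 also: 0% = DMSO wells median and 100% = median of wells with control inhibitor compound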
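Test system: purified T. brucei MetRS enzyme. Also added: ATP, methionine and E. coli bulk tRNA substrates. Compound: 11.9 µM single point. Schedule: 15 min enzyme-compound preincubation, 2 h reaction, 10 min detection, 25 °C. Signal: luciferase luminescence of residual ATP, Kinase-Glo. Evaluation: percent inhibition versus plate control medians. Controls: DMSO wells, low control.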
MsrA inhibitor: bovine MsrA enzyme inhibitors, primary screen, biochemical, absorbance, HTS; purified bovine MsrA, absorbance read-out; inhibition, % at 15.5 µM; Methionine sulfoxide reductase A (Bos taurus); actives 0.75% (n = 360,000);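 also: 0% = vehicle wells with enzyme and 100% = reference inhibitor wells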
procasp7 counter: procaspase-7 activators, primary screen, counter-screen for procaspase-3 activator project, biochemical, absorbance, HTS, human; recombinant procaspase-7, Ac-DEVD-pNA absorbance 405 nm; D23A/D198A/D206A triple mutant, cannot self-cleave; scale: DMSO 0, 5 µM enzyme 100; activation, % at 8.5 µM; actives 0.093% (n = 330,000); AID 463210, 2010;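 active = percent activation above the screen-wide mean plus 3 SD, cut at about 25% in these data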
Target sequence (P55210 whole entry D23A/D198A/D206A): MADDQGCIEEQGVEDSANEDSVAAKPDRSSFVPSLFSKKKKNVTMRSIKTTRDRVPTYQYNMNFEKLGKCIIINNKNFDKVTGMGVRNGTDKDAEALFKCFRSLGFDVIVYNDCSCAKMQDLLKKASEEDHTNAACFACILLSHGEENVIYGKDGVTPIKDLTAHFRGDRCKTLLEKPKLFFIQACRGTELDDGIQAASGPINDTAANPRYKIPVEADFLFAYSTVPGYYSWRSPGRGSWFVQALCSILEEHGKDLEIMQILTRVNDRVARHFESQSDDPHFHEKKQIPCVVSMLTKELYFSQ
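signal = Epi-absorbance of released pNA at 405 nm, two timepoints | assay system = Uncleavable procaspase-7 mutant enzyme | reagent = Ac-DEVD-pNA substrate, 400 µM as added | times = 1 h enzyme–compound preincubation and 2 h substrate reaction, both 25 °C | benchmarks = low DMSO alone, high DMSO plus 5 µM PC-7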
proCasp3 act: activators of human procaspase-3 D3A mutant, primary screen, biochemical, absorbance, PC-3 D3A mutant, single concentration; Caspase-3 (Homo sapiens), P42574; recombinant procaspase-3 D3A, Ac-DEVD-pNA absorbance 405 nm; activation, % at 8.5 µM; actives 0.11% (n = 330,000);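 active = activation above the mean of all tested compounds plus 3 SD, cut at about 21% in these data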;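 also: 0% = DMSO alone and 100% = DMSO wells spiked with extra 5 µM PC-3 D3A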
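Assay system: Procaspase-3 D3A mutant, all three cleavage aspartates alanine. Buffer or medium: Zinc-free HEPES saline buffer with Triton X-100. Times: 1 h compound preincubation, 2 h substrate hydrolysis at 25 °C. Measured by: 405 nm absorbance of p-nitroaniline, reads at 0 and 120 min. Read-out basis: percent activation relative to control range. Replicates: singlicate.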
MsrA inh confirm: bovine MsrA inhibitors, retest, confirmation, biochemical, absorbance, HTS; shares compounds with MsrA inhibitor; purified bovine MsrA, absorbance read-out; inhibition, % at 15.5 µM; actives 41% (n = 2,300);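 also: coupled to thioredoxin reductase with NADPH and selenocystamine and DMSO as substrate; 0% = vehicle only and 100% = full effect of reference inhibitor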
* marks the source's active call; other numbers are inactive results; . = not tested or not shown. Rule as the data show it, unless noted: active = inhibition above about 4.5%; inactive = the rest.

SMILES	MsrA act	TbMetRS inhib	MsrA inhibitor	procasp7 counter	proCasp3 act	MsrA inh confirm
CCC(NC(=O)Cc1c(C)c2cc3c(cc2oc1=O)OC(C)(C)CC3)C(=O)O (centres undefined)	0	0	5.2*	-14	3	3
CCCCCCCCN1C(=O)[C@@H](CC(=O)N2CCOCC2)C[C@@]2(C(=O)OC)C1=C[C@H](C(C)(C)C)O[C@@H]2C	.	.	0	.	.	.
COc1cc(/C=N\NC(=O)c2sc(N)nc2C)cc(OC)c1OC	-7	0	7.0*	6	-2	5.2*
CCc1cc2c(=O)n(CC(C)C)cnc2s1	-4	-1	-1	5	4	.
CC1=CC(=C(C#N)C#N)C=C(C)N1CCN1CCN(C(=O)Nc2cccc(Cl)c2)CC1	-3	0	5.0*	11	3	4.6*
NS(=O)(=O)c1ccc(N/N=C/c2ccc(O)cc2O)c([N+](=O)[O-])c1	-6	0	6.2*	-16	8	3
O=c1oc2ccccc2cc1-c1nc2ccccc2o1	-18	-2	5.2*	2	1	4
Cc1c(Cl)cccc1-c1ccc(/C=N/n2cnnc2)o1	-3	-1	3	-1	-4	.
Cc1nonc1C(=O)N/N=C/c1ccc(O)cc1O	-3	1	5.1*	-3	-11	3
C[C@H]1CN(C(=O)OC(C)(C)C)CCN1c1ccc(N2CC[C@@H](O)C2)c(C#N)c1	.	.	0	.	.	.
COc1ccc(NC(=O)c2ccco2)cn1	0	-1	-1	-6	-5	.
O=c1c(Cl)c(N2CCOCC2)cnn1-c1nc2ccccc2[nH]1	-4	0	4.8*	2	5	3
CC1(c2ccc(OC(F)F)cc2)NC(=O)N(CC(=O)Nc2ccccc2)C1=O (centres undefined)	-1	0	1	-2	-2	.
Cn1c(/C=N/O)nc2ccccc21	-2	2	3	-2	2	.
O=C(O)c1ccc(N/N=C/c2c(F)cccc2Cl)cc1	-6	0	6.5*	-4	12	4
Cc1[nH]c2ccccc2c1C(C#N)(C#N)C1C(=O)c2ccccc2C1=O	-1	0	47*	-8	-7	46*
COc1ccc(/C=N/NC(=O)c2c(C)nc3ccc(Cl)cn23)cc1OC	-1	-1	6.2*	-5	3	5.3*
O=C(O)c1cccc(NS(=O)(=O)c2ccc3c(c2)C(=O)c2ccccc2C3=O)c1	-2	0	33*	-6	-2	25*
O=C1OC(c2ccccc2)=N/C1=C\N1CCCCC1	-2	0	5.7*	-2	0	6.9*
COc1ccc(NC(=O)CN2CCCCC2)c([N+](=O)[O-])c1	0	1	1	0	-10	.
O=c1oc2ccccc2c(N2CCCC2)c1[N+](=O)[O-]	-1	0	3	5	-4	.
COc1cc(C2C3=C(CC(C)(C)CC3=O)Nc3c2c(=O)[nH]c(=O)n3Cc2ccccc2)ccc1O (centres undefined)	7	0	2	13	10	.
COCCNC(=O)Cn1cc(C(=O)c2ccco2)c2ccccc21	-5	0	7.2*	-1	-2	3
O=S(=O)(c1ccc(F)cc1)N1CCCc2nc(-c3ccccc3)ccc21	.	.	-1	.	.	.
O=c1[nH]c(-[n+]2ccccc2)c(/C=N/N=C(\[O-])c2ccccc2)s1	-7	0	5.0*	1	8	5.2*
O=C(c1cccc2ccccc12)N1CCC(N2CCN(c3ccccc3)CC2)CC1	-13	-2	2	-28	-3	.
